Results as given in ChEMBL document CHEMBL3102752, “Identification of novel drug scaffolds for inhibition of SARS-CoV 3-Chymotrypsin-like protease using virtual and high-throughput screenings” (Bioorg Med Chem, 2014).
Structures can show the parent of a compound that is named as a salt. Calls of active or inactive are those of the source. No cut-off for these calls is given here.

Tests used:
[1] = target: Replicase polyprotein 1ab (Severe acute respiratory syndrome-related coronavirus) (UniProt P0C6X7); assay: Inhibition of SARS coronavirus 3C-like protease using 5-FAM-TSATLQSGFRK(QXL520)-NH2 as substrate at 100 uM preincubated for 5 mins followed by substrate addition measured after 6 mins by FRET assay relative to control
[2] = target: T1, Replicase polyprotein 1ab (Severe acute respiratory syndrome-related coronavirus, UniProt P0C6X7); assay: Inhibition of SARS coronavirus 3C-like protease using 5-FAM-TSATLQSGFRK(QXL520)-NH2 as substrate preincubated for 5 mins followed by substrate addition measured after 6 mins by FRET assay
Procedure, shortened: (§1)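 Enzyme preincubated 5 min with compound (0–200 μM, 2-fold series), then 15 μM FAM/QXL substrate added. Continuous fluorescence read for 6 min, in triplicate. IC50 from Hill fit over two to four independent assays.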

[3] = target: Replicase polyprotein 1ab (Severe acute respiratory syndrome-related coronavirus) (UniProt P0C6X7); assay: Inhibition of SARS coronavirus 3C-like protease using 5-FAM-TSATLQSGFRK(QXL520)-NH2 as substrate at 100 uM preincubated for 5 mins followed by substrate addition measured after 6 mins by FRET assay in presence of GSH relative to control
[4] = target: T1, Replicase polyprotein 1ab; assay: Inhibition of SARS coronavirus 3C-like protease using 5-FAM-TSATLQSGFRK(QXL520)-NH2 as substrate preincubated for 5 mins followed by substrate addition measured after 6 mins by FRET assay in presence of GSH; procedure, shortened: as §1
[5] = target: Replicase polyprotein 1ab (Severe acute respiratory syndrome-related coronavirus) (UniProt P0C6X7); assay: Binding affinity to SARS coronavirus 3C-like protease using 5-FAM-TSATLQSGFRK(QXL520)-NH2 as substrate by SPR analysis
[6] = target: Replicase polyprotein 1ab (Severe acute respiratory syndrome-related coronavirus) (UniProt P0C6X7); assay: Binding affinity to SARS coronavirus 3C-like protease using 5-FAM-TSATLQSGFRK(QXL520)-NH2 as substrate up to 200 uM by SPR analysis
Procedure, shortened: (§2)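 Untagged native 3CLpro amine-coupled to CM5 chip (in 10 mM sodium acetate pH 5.0). Ethanolamine-blocked channel as reference. Running buffer HBS-P pH 7.4, 20 °C.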

[7] = Inhibition of SARS coronavirus PL-protease; design: species or system Severe acute respiratory syndrome-related coronavirus
[8] = target: T1, Replicase polyprotein 1ab; assay: Inhibition of SARS coronavirus 3C-like protease using 5-FAM-TSATLQSGFRK(QXL520)-NH2 as substrate
[9] = target: Replicase polyprotein 1ab (Severe acute respiratory syndrome-related coronavirus) (UniProt P0C6X7); assay: Binding affinity to SARS coronavirus 3C-like protease using 5-FAM-TSATLQSGFRK(QXL520)-NH2 as substrate up to 90 uM by SPR analysis; procedure, shortened: as §2
[10] = target: Ubiquitin carboxyl-terminal hydrolase isozyme L1 (Homo sapiens) (UniProt P09936); assay: Inhibition of human UCH-L1
Procedure, shortened: (§3)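 IC50 determined in triplicate with 32 positive and 32 negative controls per plate. Data fitted to a three-parameter Hill equation.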

Hepacivirus hominis = assay: Inhibition of Hepatitis C virus NS3/4A protease; procedure, shortened: as §3
[11] = target: T2, Dihydroorotase (Bacillus anthracis) (UniProt Q81WF0); assay: Inhibition of Bacillus anthracis dihydroorotase; procedure, shortened: as §3
T2 sequence (whole entry): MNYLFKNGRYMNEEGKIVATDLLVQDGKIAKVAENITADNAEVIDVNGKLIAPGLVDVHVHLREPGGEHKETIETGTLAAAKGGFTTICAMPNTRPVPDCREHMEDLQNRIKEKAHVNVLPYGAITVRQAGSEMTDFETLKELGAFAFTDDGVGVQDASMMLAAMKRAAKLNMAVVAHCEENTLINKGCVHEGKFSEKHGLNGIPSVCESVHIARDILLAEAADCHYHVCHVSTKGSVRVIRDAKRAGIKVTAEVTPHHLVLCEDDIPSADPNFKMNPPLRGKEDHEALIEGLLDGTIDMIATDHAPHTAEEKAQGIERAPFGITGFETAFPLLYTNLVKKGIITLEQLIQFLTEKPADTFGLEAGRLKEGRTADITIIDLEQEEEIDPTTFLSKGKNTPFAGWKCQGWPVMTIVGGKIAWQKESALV

[12] = target: Replicase polyprotein 1ab (Severe acute respiratory syndrome-related coronavirus) (UniProt P0C6X7); assay: Reversible inhibition of SARS coronavirus 3C-like protease using 5-FAM-TSATLQSGFRK(QXL520)-NH2 as substrate assessed as recovery rate at 20 x IC50 preincubated for 1 hr followed by compound washout by FRET assay in presence of GSH; design: scale not given: the % may be the effect or the level left
Procedure, shortened: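 No-compound enzyme served as control. Samples desalted to remove compound; activity measured before and after buffer exchange by the IC50 assay.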

Streptococcus pneumoniae = assay: Inhibition of Streptococcus pneumoniae PurC; procedure, shortened: as §3
[13] = target: T1, Replicase polyprotein 1ab; assay: Competitive inhibition of SARS coronavirus 3C-like protease using 5-FAM-TSATLQSGFRK(QXL520)-NH2 as substrate by Dixon plot analysis
Procedure, shortened: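 Best-fit inhibition model chosen by fitting competitive, non-competitive, uncompetitive or mixed equations to give Ki. Dixon plot; three independent assays.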

Sequence of Ubiquitin carboxyl-terminal hydrolase isozyme L1 (Homo sapiens) (P09936 whole entry, looked up): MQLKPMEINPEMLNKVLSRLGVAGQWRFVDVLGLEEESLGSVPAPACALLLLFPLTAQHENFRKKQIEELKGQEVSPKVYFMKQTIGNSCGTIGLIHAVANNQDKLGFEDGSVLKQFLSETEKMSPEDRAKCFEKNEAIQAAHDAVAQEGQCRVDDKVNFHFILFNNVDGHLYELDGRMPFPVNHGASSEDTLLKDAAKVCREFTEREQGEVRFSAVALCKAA

Structure (SMILES)	inhibition [1]	IC50 [2] [µM]	inhibition [3]	IC50 [4] [µM]	IC50 [7] [µM]	Activity [12] [%]	further results
Nc1ccc(F)c(S(=O)(=O)Nc2cccc(C(F)(F)F)c2)c1	inactive	29.8	inactive	> 200	–	–	–
CN(CC(=O)NC1CCCC1)S(=O)(=O)c1cccc(Cl)c1	–	0.94	–	> 200	–	–	–
COCCOCCn1c(CCCO)nc2ccccc21	inactive	25.6	inactive	186	–	–	–
OCCCc1nc2ccccc2n1CCOc1ccccc1	inactive	> 200	inactive	74.5	–	–	Activity [5]: inactive
C(=C\c1ccccc1)/C[N+]1(C/C=C/c2ccccc2)CCN(C(c2ccccc2)c2ccccc2)CC1	–	29.8	–	28.3	> 200	–	Activity [6]: Active
CCCCC(CC)CNC(=N)NC(=N)NCCCCCCNC(=N)NC(=N)NCC(CC)CCCC (stereo not given) [ALEXIDINE DIHYDROCHLORIDE]	–	24.5	–	17.8	> 200	–	IC50 [8]: 25.1 µM; Activity [5]: inactive
O=C(c1cncc(Br)c1)N1CCN(Cc2ccsc2)CC1	–	10.8	–	24.5	105	–	Activity [5]: inactive
COc1ccc(N(CC(=O)NCc2ccco2)S(C)(=O)=O)cc1	inactive	16.1	inactive	61.9	–	–	Activity [9]: inactive
COc1ccccc1CNC(=O)[C@H](C)NS(=O)(=O)c1ccccc1	inactive	–	inactive	–	–	–	–
Cn1cnc2cc(NC(=O)c3ccc(Cl)cc3)ccc21	–	27.6	–	30.9	> 200	> 50	IC50 [8]: 18.2 µM; inhibition [10]: inactive; inhibition (Hepacivirus hominis): inactive; inhibition [11]: inactive; inhibition (Streptococcus pneumoniae): inactive; Ki [13]: 27.5 µM
S=C(NCc1cccnc1)SCc1cc(Cl)sc1Cl	–	0.16	–	9.2	> 200	> 50	–
CCOc1ccc(S(=O)(=O)NCc2ccc3c(c2)OCO3)cc1C	inactive	> 200	inactive	76.7	> 200	> 50	–
COc1ccc(C(=O)Cn2c(NCCO)nc3ccccc32)cc1	inactive	28.8	inactive	40.9	–	14.3	–
